# Sampled rows, rich in hits. Any-hit rate of the full collection: about 4.2%.
# ANO1 activ: TMEM16A chloride channel activators or potentiators, primary screen, cell-based, HTS | actives 0.3% (n = 340,000) | B-score at 10 µM | HEK293 TMEM16A/YFP-H148Q/I152L, iodide quench fluorescence; stronger effect = lower value | Anoctamin-1 (Mus musculus), Q8BHY3;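 active = fluorescence-ratio B-score plate-corrected deviation score at least 3 library SD below zero, with starting fluorescence score within 5 deviations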;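 note: channel opened by trigger with iodide after compound preincubation; score built on the fluorescence ratio of max minus min over baseline; more negative score means more quench and so TMEM16A activation or potentiation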
# Target sequence (Q8BHY3 whole entry, looked up): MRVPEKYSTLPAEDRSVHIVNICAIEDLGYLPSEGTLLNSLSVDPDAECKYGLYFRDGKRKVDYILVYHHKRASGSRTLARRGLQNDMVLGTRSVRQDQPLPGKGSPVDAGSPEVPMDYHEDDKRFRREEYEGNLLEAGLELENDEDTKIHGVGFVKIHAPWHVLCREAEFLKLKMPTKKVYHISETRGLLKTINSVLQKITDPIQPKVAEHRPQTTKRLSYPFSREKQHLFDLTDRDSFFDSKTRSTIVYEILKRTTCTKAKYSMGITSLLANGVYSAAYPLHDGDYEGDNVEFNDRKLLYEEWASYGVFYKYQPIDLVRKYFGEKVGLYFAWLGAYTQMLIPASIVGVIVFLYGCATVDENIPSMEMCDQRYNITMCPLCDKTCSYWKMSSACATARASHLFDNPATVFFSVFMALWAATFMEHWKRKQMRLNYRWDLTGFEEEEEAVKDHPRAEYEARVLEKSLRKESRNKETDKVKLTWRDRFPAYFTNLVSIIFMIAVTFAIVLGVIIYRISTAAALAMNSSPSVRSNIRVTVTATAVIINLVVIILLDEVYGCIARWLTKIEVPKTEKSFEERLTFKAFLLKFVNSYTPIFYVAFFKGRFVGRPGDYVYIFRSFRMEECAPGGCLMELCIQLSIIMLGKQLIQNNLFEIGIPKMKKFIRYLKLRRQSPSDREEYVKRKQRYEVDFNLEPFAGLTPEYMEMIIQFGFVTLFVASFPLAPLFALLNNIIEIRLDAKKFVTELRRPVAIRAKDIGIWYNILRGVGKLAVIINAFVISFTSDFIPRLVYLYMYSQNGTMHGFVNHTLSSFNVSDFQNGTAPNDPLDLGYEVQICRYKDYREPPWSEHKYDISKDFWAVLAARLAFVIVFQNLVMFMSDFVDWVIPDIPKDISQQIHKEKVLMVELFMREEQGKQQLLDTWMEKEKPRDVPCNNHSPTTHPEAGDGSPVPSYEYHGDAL
# CHOP UPR activ: activators of apoptotic CHOP UPR arm, primary screen, cell-based, CHO-CHOP luciferase reporter, luminescence, uHTS; UPR activation; percent of tunicamycin response over DMSO baseline; activation, % at 10 µM; actives 0.34% (n = 330,000); AID 449763, 2010;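 active = at 10 µM dose, activation of 40% or more, normalized to positive control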;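 note: 100% = tunicamycin at 10 µg/mL and 0% = DMSO alone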
#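 System: CHO-CHOP luciferase reporter cell line | Buffer or medium: F12 medium containing 10% fetal bovine serum | Doses: One dose, 10 µM in 0.5% DMSO | Times: 6 h compound exposure at 37 °C after overnight seeding | Signal: Luciferase luminescence | Read-out: % activation vs tunicamycin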
# ANO1 block: TMEM16A chloride channel inhibitors, primary screen, cell-based, HTS; Anoctamin-1 (Mus musculus), Q8BHY3; HEK293 TMEM16A/YFP iodide influx fluorescence, ionomycin; normalized B-score (activity score, 25-100; higher = stronger inhibition) at 10 µM; actives 1.2% (n = 310,000); AID 588511, 2011;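 active = ratio plate-corrected score three or more library SD toward inhibition, starting fluorescence score within five deviations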;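 note: score derived from kinetic fluorescence span divided by baseline fluorescence per well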
# CHOP inh: inhibitors of CHOP promoter induction, primary screen, cell-based, unfolded protein response, luciferase reporter. CHO-K1 CHOP-promoter luciferase, tunicamycin-induced, 15-18 h. inhibition, % at 10 µM. actives 3.8% (n = 220,000). AID 2732, 2010;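 active = compounds that reduced the stress-induced luciferase reporter signal by more than about 70% of percent inhibition, limit read from the data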;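 note: 0% = tunicamycin plus vehicle and 100% = wells without tunicamycin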
# UPR XBP1 act: activators of adaptive XBP1 UPR arm, primary screen, cell-based, CHO-XBP1 luciferase reporter, luminescence, uHTS. IRE1-XBP1 UPR activation; percent of tunicamycin response, DMSO as zero. activation, % at 20 µM. actives 0.33% (n = 330,000). AID 463104, 2010;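 active = versus positive control, 20 µM dose yields 30% or more activation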;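 note: 100% = tunicamycin at 10 µg/mL and 0% = DMSO only wells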
#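 Material: CHO cell line with stable XBP1 luciferase reporter; buffer or medium: F12 medium containing 10% fetal bovine serum; compound: single point, 20 µM final compound, 1% DMSO; incubation: 6 h treatment, 37 °C; measured by: glow luminescence from Steady-Glo reagent; evaluation: activation, % of tunicamycin; control set: tunicamycin high, DMSO low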
# Lipid droplet: inhibitors of hepatocyte lipid droplet formation, primary screen, imaging, high-throughput imaging, BODIPY stain; AML12 mouse hepatocytes, oleate lipid droplets; inhibition, % at 6.5 µM; actives 0.4% (n = 240,000);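 active = lipid droplet intensity inhibited by at least 50%, with more than 500 cells counted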
#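 Material – AML12 mouse liver cells · Also added – oleate loading, 100 µM · Compound dosing – 6.5 µM single-point dosing · Times – overnight treatment with compound plus oleate · Measured by – fluorescence imaging, 20x objective, two fields per well · Read-out – percent inhibition of filter-corrected integrated lipid droplet intensity per well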
# * marks the source's active call; other numbers are inactive results; i = inactive; · = no result shown.
SMILES,ANO1 activ,CHOP UPR activ,ANO1 block,CHOP inh,UPR XBP1 act,Lipid droplet
Cc1cc(SCC(=O)Nc2cccc(S(=O)(=O)NC3=NCCCCC3)c2)nc2ccccc12,-5.45*,0.4,i,50.5,-0.6,-11.5
CC(C)CCCN1C(N(C)C)=NC[C@@H]1Cc1ccccc1,i,0.1,i,·,-1.3,·
Cc1cc(C)n(Cc2ccc(Cl)c(Cl)c2)c(=O)c1S(=O)(=O)c1ccccc1,i,·,·,74.4*,·,2.3
CCCN1CCN(C(=O)c2ccc(F)c(S(=O)(=O)N3CCOCC3)c2)CC1,i,-2.0,·,·,2.0,·
O=c1ccc(-c2ccccc2)nn1Cc1ccc(F)cc1Cl,i,0.1,i,·,-1.5,-2.3
O=[N+]([O-])c1cccc(Cl)c1NCCNc1ncc(C(F)(F)F)cc1Cl,i,-0.1,i,78.8*,1.6,·
N#CC(C(=O)Nc1ccc(Cl)c(Cl)c1)=C1Nc2ccccc2N1,i,1.5,i,72.9*,14.3,·
O=C(NCCCNC(=O)c1cccs1)c1cccs1,-11.6*,0.0,i,13.2,-2.3,·
O=c1[nH]c2ccc(Cl)cc2c(-c2ccccc2)c1N1CCN(c2ccccn2)CC1,i,0.5,i,70.6*,3.4,·
Nc1ncnc2c1ncn2[C@@H]1O[C@H](CNC(=O)[C@@H](N)CO)[C@@H](O)[C@H]1O,·,1.9,·,·,4.1,·
Cc1ccccc1CSc1nc2n(n1)C(c1cccs1)C1=C(CCCC1=O)N2 (stereo not given),i,-1.3,i,77.5*,1.3,0.1
Cc1cc(C)c(C(=O)c2ccc(C(=O)N(C(C)C)C(C)C)cc2)c(C)c1,i,-1.4,i,93.9*,-2.1,-29.0
C=CCN1C(=O)C(Cc2ccccc2)SC1=Nc1ccc(C(=O)O)cc1 (stereo not given),i,2.0,i,16.8,-1.8,-8.8
Clc1nssc1=Nc1ccccc1,i,·,·,85.6*,·,-2.7
CC(C)(C)c1csc(NC(=O)Cc2cccs2)n1,i,0.1,i,3.9,2.0,5.4
O=C(Cc1cccs1)NNC(=S)NC(=O)c1ccccc1,i,0.9,i,32.8,-3.4,-3.7
COc1ccc(-c2noc(CCCc3ccccc3)n2)cc1OC,i,3.1,i,72.2*,3.5,-4.7
Cc1cccc(C)c1N=Nc1c(C)cc(O)cc1C,i,1.0,i,·,2.5,-1.8
Cc1cc(=O)[nH]c(-n2nc(C)c(Oc3ccccc3O)c2C)n1,i,-0.5,i,-4.0,-0.2,·
Cc1ccc2[nH]cc(CCNC(=O)c3cccs3)c2c1,i,1.0,i,·,-5.8,-7.0
Cc1ccc2nc(-c3ccccc3)cc(C(=O)Nc3cccnc3)c2c1,i,-1.1,·,·,0.4,·
COc1ccc(N2CCN(C(=O)c3cc([N+](=O)[O-])ccc3N3CCN(CCO)CC3)CC2)cc1,i,-0.5,i,·,-0.6,2.3
Cc1ccc(S(=O)(=O)N(Cc2ccccc2)c2ccccc2C(=O)N2CCCCC2)cc1,i,-0.6,i,·,-4.7,·
CC1=CC2=NC(=O)/C(=C\c3ccc(-c4cccc(Cl)c4)o3)C(=N)N2O1,i,1.1,i,107.0*,0.2,-21.0
Cc1cc(C)c2c(c1)-c1c(ssc1=S)C(C)(C)N2C(=O)CN1C(=O)c2ccccc2C1=O,-13.3*,1.0,i,-0.8,-4.4,44.2
SMILES,ANO1 activ,CHOP UPR activ,ANO1 block,CHOP inh,UPR XBP1 act,Lipid droplet
Cc1cccc(C)c1NC(=S)N1CCCN(C)CC1,-5.65*,2.3,i,0.1,-3.1,20.7
Cc1c(C)c2ccc(OCC(=O)N3CC[C@@]4(O)CCCC[C@H]4C3)cc2oc1=O,-5.62*,-2.1,i,·,0.2,-5.4
COc1ccc(/C=C(\C#N)C(=O)OCC(=O)Nc2c(C)cccc2C)cc1,i,1.3,i,75.4*,0.6,1.7
Cc1cc2cc(C(c3nnnn3Cc3ccccc3)N3CCc4ccccc43)c(=O)[nH]c2cc1C (stereo not given),i,-0.2,i,19.1,-0.8,24.4
O=c1cc(N2CCN(c3ccc(F)cc3)CC2)[nH]c(=O)n1C1CCCCC1,i,-3.2,i,72.3*,-2.9,·
CSc1ccccc1C(=O)N(C)C(c1ccccc1)c1ccccc1,i,-0.1,i,·,-3.6,-6.4
CCC1=C(OC(=O)c2ccccc2)C(C)(C)C(c2ccccc2)OC1=O (stereo not given),i,-0.4,i,93.4*,0.5,16.2
Cc1cnn(C(=S)NCCc2ccccc2)c1,i,3.9,i,53.4,-0.4,17.4
Cc1cccc(COc2ccc(/C=N/NC(=O)c3nnn(-c4nonc4N)c3COc3ccc(F)cc3)cc2)c1,i,6.9,i,29.0,37.3*,-11.3
CC(=O)c1ccc(NC(=S)N2CC(C)CC(C)C2)cc1 (stereo not given),i,0.3,i,-22.8,-1.8,4.3
COc1cc(C(=S)N2CCOCC2)ccc1OC(=O)c1cccc(C)c1,i,-0.2,25*,·,-4.9,-4.7
CC(NC(=O)COC(=O)C1CCCCC1)c1ccccc1 (stereo not given),i,1.4,·,·,-3.7,·
CN(C(=O)c1ccc(F)cc1)c1ccc(OCC(=O)Nc2ccccc2C(=O)O)cc1,i,1.6,·,·,4.5,·
O=c1c2ccccc2nnn1Cc1ccc(F)cc1,i,1.9,100*,-6.4,0.2,4.0
Cc1[nH]c2ccccc2c1SCC(=O)N1CCCCCC1,i,-1.0,i,-6.3,-3.3,10.2
CCn1c(SCC(=O)Nc2nc3ccc(OC)cc3s2)nc2c1c(=O)n(C)c(=O)n2C,i,1.9,i,83.8*,6.9,·
O=C(O)CCn1cc(C2CC(c3ccccc3)=NN2c2ccccc2)c(-c2ccccc2)n1 (stereo not given),i,0.2,i,80.5*,-0.3,-18.7
Cc1cc(C)nc(NS(=O)(=O)c2ccc(NC(=O)CSc3nc(-c4ccccc4)c(C#N)c(=O)[nH]3)cc2)n1,i,0.4,i,-2.6,-1.8,-3.4
CCOCc1c(C(=O)OCC(=O)NCc2ccc(F)cc2)oc2ccccc12,i,-0.9,·,·,-2.7,·

# Screens from PubChem.
